Experimental data reported in ChEMBL document CHEMBL1125323, “Potent V2/V1a vasopressin antagonists with C-terminal ethylenediamine-linked retro-amino acids” (J Med Chem, 1992).
Numbered stars: 1 amine (or outer) side, 2 acyl side, 3 side chain; on linkers, the order of the positions; unused ones are H or OH. Bridge positions count the residues as written; N and C are the ends. Square brackets hold non-standard residues; d marks the D form. Peptide text beside a SMILES is read from it. X1 = O=C(CC1(S[*:2])CCCCC1)[*:1]

Legend:
[1] = biological target: T1, Vasopressin receptor (Rattus norvegicus) (UniProt P48974+P30560+Q00788); test: Antiantidiuretic potency in terms of measuring changes in urine flow in water-loaded rats under ethanol anesthesia; assay type: functional
Outline: (§1)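 Water-loaded rats under ethanol anesthesia; urine flow followed. USP posterior pituitary reference standard as agonist, all injections intravenous. Effective dose (nmol/kg) is the antagonist dose reducing the response to 2x units of agonist to that of x units alone, interpolated on a log scale between bracketing doses. pA2 = negative log of ED divided by assumed distribution volume 67 mL/kg.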

Vasopressin receptor [2] = biological target: T2, Vasopressin receptor (Rattus norvegicus, UniProt P48974+P30560+Q00788); test: Antiantidiuretic potency in terms of negative logarithm of the effective doses divided by the estimated volume of distribution; assay type: functional, Urine; outline: as §1
[3] = biological target: T1, Vasopressin receptor (Rattus norvegicus); test: Antivasopressor potency in terms of blood pressure response in rats anesthetized with urethane and pretreated with phenoxybenzamine; assay type: functional
Outline: (§2)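 Rats anesthetized with urethane, pretreated with phenoxybenzamine; blood pressure responses recorded. USP posterior pituitary reference standard as agonist, given intravenously with antagonist. ED (nmol/kg) is the antagonist dose at which 2x units of agonist match the response to x units without antagonist, log-interpolated from doses above and below. In vivo pA2 uses assumed distribution volume 67 mL/kg.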

Vasopressin receptor [4] = biological target: T2, Vasopressin receptor; test: Antivasopressor potency in terms of negative logarithm of the effective doses divided by the estimated volume of distribution; assay type: functional; outline: as §2

SMILES	pA2 (Vasopressin receptor [2])	pA2 (Vasopressin receptor [4])	ED [1] [nM/kg]	ED [3] [nM/kg]
CC[C@H](C)[C@@H]1NC(=O)[C@H](Cc2ccccc2)NC(=O)[C@@H](Cc2ccccc2)NC(=O)CC2(CCCCC2)SSC[C@@H](C(=O)N2CCC[C@H]2C(=O)N[C@@H](CCCN=C(N)N)C(=O)NCC(N)=O)NC(=O)[C@H](CC(N)=O)NC1=O ([dF]FINCPRG-NH2; linker N-5 via X1)	8.24	7.86	0.46	0.99
CCOc1ccc(C[C@H]2NC(=O)CC3(CCCCC3)SSC[C@@H](C(=O)N3CCC[C@H]3C(=O)NCCN)NC(=O)[C@H](CC(N)=O)NC(=O)[C@H](C(C)C)NC(=O)[C@H](Cc3ccccc3)NC2=O)cc1	7.64	7.95	1.6	0.75
CCOc1ccc(C[C@H]2NC(=O)CC3(CCCCC3)SSC[C@@H](C(=O)N3CCC[C@H]3C(=O)N[C@@H](CCCN=C(N)N)C(=O)NCC(N)=O)NC(=O)[C@H](CC(N)=O)NC(=O)[C@H]([C@@H](C)CC)NC(=O)[C@H](Cc3ccccc3)NC2=O)cc1	7.75	7.78	1.2	1.2
CCOc1ccc(C[C@H]2NC(=O)CC3(CCCCC3)SSC[C@@H](C(=O)N3CCC[C@H]3C(=O)N[C@@H](CCCN=C(N)N)C(=O)NCCN)NC(=O)[C@H](CC(N)=O)NC(=O)[C@H]([C@@H](C)CC)NC(=O)[C@H](Cc3ccccc3)NC2=O)cc1	8	8.33	0.77	0.32
CC[C@H](C)[C@@H]1NC(=O)[C@H](Cc2ccccc2)NC(=O)[C@@H](Cc2ccccc2)NC(=O)CC2(CCCCC2)SSC[C@@H](C(=O)N2CCC[C@H]2C(=O)N[C@@H](CCCN=C(N)N)C(=O)NCCN)NC(=O)[C@H](CC(N)=O)NC1=O	8.11	7.89	0.55	0.88
CCOc1ccc(C[C@H]2NC(=O)CC3(CCCCC3)SSC[C@@H](C(=O)N3CCC[C@H]3C(=O)N[C@@H](CCCN=C(N)N)C(=O)NCC(N)=O)NC(=O)[C@H](CC(N)=O)NC(=O)[C@H](C(C)C)NC(=O)[C@H](Cc3ccccc3)NC2=O)cc1 ([dY](Et)FVNCPRG-NH2; linker N-5 via X1)	7.81	8.22	1.1	0.45
CC[C@H](C)[C@@H]1NC(=O)[C@H](Cc2ccccc2)NC(=O)[C@@H](Cc2ccccc2)NC(=O)CC2(CCCCC2)SSC[C@@H](C(=O)N2CCC[C@H]2C(=O)N[C@@H](CCCN=C(N)N)C(=O)NCC(=O)NCCN)NC(=O)[C@H](CC(N)=O)NC1=O	8.1	7.58	0.57	1.8

The next lines start with results.

pA2 (Vasopressin receptor [2])	pA2 (Vasopressin receptor [4])	SMILES	ED [1] [nM/kg]	ED [3] [nM/kg]
7.79	8	CCOc1ccc(C[C@H]2NC(=O)CC3(CCCCC3)SSC[C@@H](C(=O)N3CCC[C@H]3C(=O)N[C@@H](CCCN=C(N)N)C(=O)NCCN)NC(=O)[C@H](CC(N)=O)NC(=O)[C@H](C(C)C)NC(=O)[C@H](Cc3ccccc3)NC2=O)cc1	1.1	0.69
7.82	8.33	CCOc1ccc(C[C@H]2NC(=O)CC3(CCCCC3)SSC[C@@H](C(=O)N3CCC[C@H]3C(=O)N[C@@H](CCCN=C(N)N)C(=O)NCC(=O)NCCN)NC(=O)[C@H](CC(N)=O)NC(=O)[C@H](C(C)C)NC(=O)[C@H](Cc3ccccc3)NC2=O)cc1	1.2	0.32
8.1	8.27	CCOc1ccc(C[C@H]2NC(=O)CC3(CCCCC3)SSC[C@@H](C(=O)N3CCC[C@H]3C(=O)N[C@@H](CCCN=C(N)N)C(=O)NCCNC(=O)[C@@H](N)CCCN=C(N)N)NC(=O)[C@H](CC(N)=O)NC(=O)[C@H]([C@@H](C)CC)NC(=O)[C@H](Cc3ccccc3)NC2=O)cc1		
7.92	8.15	CCOc1ccc(C[C@H]2NC(=O)CC3(CCCCC3)SSC[C@@H](C(=O)N3CCC[C@H]3C(=O)NCCNC(=O)[C@H](N)CCCN=C(N)N)NC(=O)[C@H](CC(N)=O)NC(=O)[C@H](C(C)C)NC(=O)[C@H](Cc3ccccc3)NC2=O)cc1		
8.03	8.05	CCOc1ccc(C[C@H]2NC(=O)CC3(CCCCC3)SSC[C@@H](C(=O)N[C@@H](CCCN=C(N)N)C(=O)NCC(=O)NCCN)NC(=O)[C@H](CC(N)=O)NC(=O)[C@H](C(C)C)NC(=O)[C@H](Cc3ccccc3)NC2=O)cc1		
7.07	8.15	CCOc1ccc(C[C@H]2NC(=O)CC3(CCCCC3)SSC[C@@H](C(=O)NCCN)NC(=O)[C@H](CC(N)=O)NC(=O)[C@H](C(C)C)NC(=O)[C@H](Cc3ccccc3)NC2=O)cc1		
7.95	8.15	CCOc1ccc(C[C@H]2NC(=O)CC3(CCCCC3)SSC[C@@H](C(=O)NCCNC(=O)[C@H](N)CCCN=C(N)N)NC(=O)[C@H](CC(N)=O)NC(=O)[C@H](C(C)C)NC(=O)[C@H](Cc3ccccc3)NC2=O)cc1		
6.59	7.61	CCOc1ccc(C[C@H]2NC(=O)CC3(CCCCC3)SSC[C@@H](C(=O)NCCNC(=O)CN)NC(=O)[C@H](CC(N)=O)NC(=O)[C@H](C(C)C)NC(=O)[C@H](Cc3ccccc3)NC2=O)cc1		
